Source: ChEMBL document CHEMBL1127486, “Design of cyclic deltorphins and dermenkephalins with a disulfide bridge leads to analogues with high selectivity for delta-opioid receptors” (J Med Chem, 1994)

Columns and labels:
[1] = biological target: Delta-type opioid receptor (Mus musculus, UniProt P32300); test: In vitro inhibition of electrically induced smooth muscle contractions of mouse vas deferens; assay type: functional, tissue-based
[2] = biological target: Mu-type opioid receptor (Rattus norvegicus, UniProt P33535); test: Inhibition of [3H]CTOP binding to rat brain homogenate mu-opioid receptor
How it was run: (§1)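 Whole brain membranes from male Sprague-Dawley rats, preincubated 30 min at 25 °C to remove endogenous opioids. Incubated 180 min at 25 °C with 0.75 nM [3H][p-ClPhe4]DPDPE (δ) or 0.5 nM [3H]CTOP (μ). Buffer was 50 mM Tris-HCl pH 7.4 with BSA, bacitracin, bestatin, captopril and toluenesulfonyl fluoride. Rapid filtration and scintillation counting. Duplicates, ≥3 experiments, nonlinear least-squares fit.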

[3] = biological target: Mu-type opioid receptor (Cavia porcellus, UniProt P97266); test: In vitro inhibition of electrically evoked contractions in guinea pig ileum longitudinal muscle myenteric plexus; assay type: functional, tissue-based
How it was run: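 Longitudinal muscle–myenteric plexus strips from male Hartley guinea pigs (150–400 g) in 37 °C Krebs bicarbonate gassed with 95% O2/5% CO2. Transmural stimulation at 0.1 Hz, 0.4-ms pulses, supramaximal voltage. Bestatin, bacitracin and captopril added 3 min before cumulative peptide doses. Inhibition compares contraction height 3 min post-dose with the 1-min pre-dose mean.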

[4] = biological target: Delta-type opioid receptor (Rattus norvegicus, UniProt P33533); test: Inhibition of [3H][p-Cl-Phe-][…] binding to rat brain homogenate delta-opioid receptor; how it was run: as §1
[5] = Selectivity ratio against guinea pig ileum and mouse vas deferens contractions; assay type: functional
[6] = biological target: Delta-type opioid receptor (Mus musculus) (UniProt P32300); test: In vitro percentage inhibition of electrically induced smooth muscle contractions of mouse vas deferens after the administration at 6000 nM; assay type: functional
How it was run: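 Vasa deferentia from male ICR mice (25–30 g) in 37 °C magnesium-free Krebs bicarbonate gassed with 95% O2/5% CO2. Transmural stimulation at 0.1 Hz, 2.0-ms pulses, supramaximal voltage. Peptidase inhibitors (bestatin, bacitracin, captopril) given 3 min before peptide. Percent inhibition is the 1-min pre-dose mean contraction height against height 3 min after peptide. Run in duplicate, repeated two or three times.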

Sequence of Delta-type opioid receptor (Rattus norvegicus, UniProt P33533) (P33533 whole entry): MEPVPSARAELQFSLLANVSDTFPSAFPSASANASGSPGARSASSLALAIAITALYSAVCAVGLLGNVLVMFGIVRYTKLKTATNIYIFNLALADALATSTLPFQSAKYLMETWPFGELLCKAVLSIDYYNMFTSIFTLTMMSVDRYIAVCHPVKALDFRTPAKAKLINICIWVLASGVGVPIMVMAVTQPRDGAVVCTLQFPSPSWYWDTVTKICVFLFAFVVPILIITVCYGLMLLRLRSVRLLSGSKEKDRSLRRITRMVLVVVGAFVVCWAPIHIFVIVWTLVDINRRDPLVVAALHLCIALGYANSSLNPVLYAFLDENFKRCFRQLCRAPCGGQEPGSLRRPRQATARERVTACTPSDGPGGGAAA
Sequence of Mu-type opioid receptor (Rattus norvegicus, UniProt P33535) (P33535 whole entry): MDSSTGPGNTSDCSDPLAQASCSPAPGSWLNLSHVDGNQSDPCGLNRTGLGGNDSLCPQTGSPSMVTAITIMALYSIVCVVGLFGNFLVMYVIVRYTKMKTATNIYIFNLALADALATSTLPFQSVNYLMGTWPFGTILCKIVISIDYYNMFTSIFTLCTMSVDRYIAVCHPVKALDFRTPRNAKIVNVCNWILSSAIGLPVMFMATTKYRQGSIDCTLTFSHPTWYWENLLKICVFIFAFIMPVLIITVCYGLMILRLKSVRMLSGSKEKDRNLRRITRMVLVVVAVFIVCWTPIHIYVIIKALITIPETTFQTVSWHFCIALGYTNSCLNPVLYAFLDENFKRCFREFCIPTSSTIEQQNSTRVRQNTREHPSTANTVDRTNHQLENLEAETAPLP
Sequence of Delta-type opioid receptor (Mus musculus, UniProt P32300) (P32300 whole entry): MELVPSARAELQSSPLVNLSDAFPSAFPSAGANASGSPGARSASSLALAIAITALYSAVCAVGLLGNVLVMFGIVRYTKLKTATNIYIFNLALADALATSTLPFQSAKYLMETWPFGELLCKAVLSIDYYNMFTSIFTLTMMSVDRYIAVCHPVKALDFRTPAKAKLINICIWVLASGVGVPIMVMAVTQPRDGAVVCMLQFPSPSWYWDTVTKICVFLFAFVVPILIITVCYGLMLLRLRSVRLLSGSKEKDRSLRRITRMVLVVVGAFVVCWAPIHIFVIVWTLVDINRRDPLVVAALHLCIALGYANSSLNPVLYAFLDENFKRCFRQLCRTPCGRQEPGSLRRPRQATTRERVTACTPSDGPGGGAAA
Sequence of Mu-type opioid receptor (Cavia porcellus, UniProt P97266) (P97266 whole entry): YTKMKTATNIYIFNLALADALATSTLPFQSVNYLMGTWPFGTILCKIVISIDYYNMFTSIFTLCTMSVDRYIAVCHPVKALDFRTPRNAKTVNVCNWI
Sequence of Delta-type opioid receptor (Mus musculus) (P32300 whole entry): as the sequence (P32300 whole entry) above

Row | Structure (SMILES) | IC50 [1] [nM] | IC50 [2] [nM] | IC50 [3] [nM] | IC50 [4] [nM] | Selectivity [5] | inhibition [6] [%]
1 | CC(C)[C@H](NC(=O)[C@@H]1NC(=O)[C@H](CC(=O)O)NC(=O)[C@H](Cc2ccccc2)NC(=O)[C@H](NC(=O)[C@@H](N)Cc2ccc(O)cc2)C(C)(C)SSC1(C)C)C(=O)NCC(N)=O [listing 1 of 2 here] | 920 | 1200 | 5500 | 210 | – | –
2 | CC(C)[C@H](NC(=O)[C@@H]1NC(=O)[C@H](CC(=O)O)NC(=O)[C@H](Cc2ccccc2)NC(=O)[C@H](NC(=O)[C@@H](N)Cc2ccc(O)cc2)C(C)(C)SSC1(C)C)C(=O)NCC(N)=O [listing 2 of 2 here] | – | – | – | – | 6 | –
3 | CC(C)[C@H](NC(=O)[C@H]1NC(=O)[C@H](CC(=O)O)NC(=O)[C@H](Cc2ccccc2)NC(=O)[C@H](NC(=O)[C@@H](N)Cc2ccc(O)cc2)CSSC1(C)C)C(=O)NCC(N)=O [listing 1 of 2 here] | 0.25 | 3760 | 1100 | 2.2 | – | –
4 | CC(C)[C@H](NC(=O)[C@H]1NC(=O)[C@H](CC(=O)O)NC(=O)[C@H](Cc2ccccc2)NC(=O)[C@H](NC(=O)[C@@H](N)Cc2ccc(O)cc2)CSSC1(C)C)C(=O)NCC(N)=O [listing 2 of 2 here] | – | – | – | – | 4400 | –
5 | CC(C)[C@H](NC(=O)[C@H]1NC(=O)[C@H](CC(=O)O)NC(=O)[C@H](Cc2ccccc2)NC(=O)[C@H](NC(=O)[C@@H](N)Cc2ccc(O)cc2)C(C)(C)SSC1(C)C)C(=O)NCC(N)=O [listing 1 of 2 here] | 6.3 | 26000 | 68000 | 3.7 | – | –
6 | CC(C)[C@H](NC(=O)[C@H]1NC(=O)[C@H](CC(=O)O)NC(=O)[C@H](Cc2ccccc2)NC(=O)[C@H](NC(=O)[C@@H](N)Cc2ccc(O)cc2)C(C)(C)SSC1(C)C)C(=O)NCC(N)=O [listing 2 of 2 here] | – | – | – | – | 11000 | –
7 | CC(C)[C@H](NC(=O)[C@@H]1CSSC[C@@H](NC(=O)[C@@H](N)Cc2ccc(O)cc2)C(=O)N[C@@H](Cc2ccccc2)C(=O)N[C@@H](CC(=O)O)C(=O)N1)C(=O)NCC(N)=O | – | – | – | – | 13 | –
8 | CC(C)C(NC(=O)[C@H]1NC(=O)[C@H](CCC(=O)O)NC(=O)C(Cc2ccccc2)NC(=O)[C@H](NC(=O)[C@@H](N)Cc2ccc(O)cc2)C(C)(C)SSC1(C)C)C(=O)NCC(N)=O (single isomer, unassigned) | 2.24 | 4900 | 7100 | 5.7 | 3200 | –
9 | CCCC[C@H](NC(=O)[C@H]1NC(=O)[C@H](Cc2c[nH]cn2)NC(=O)C(Cc2ccccc2)NC(=O)[C@H](NC(=O)[C@@H](N)Cc2ccc(O)cc2)C(C)(C)SSC1(C)C)C(=O)N[C@@H](CC(=O)O)C(=O)O (single isomer, unassigned) | – | 1900 | 4500 | 5.11 | <1.5 | 43.5
10 | CCCC[C@H](NC(=O)[C@H]1NC(=O)[C@H](CC(=O)O)NC(=O)C(Cc2ccccc2)NC(=O)[C@H](NC(=O)[C@@H](N)Cc2ccc(O)cc2)C(C)(C)SSC1(C)C)C(=O)NCC(N)=O (single isomer, unassigned) | 8.8 | 54600 | 137000 | 4.83 | 16000 | –
11 | CC(C)C(NC(=O)[C@H]1NC(=O)[C@H](CO)NC(=O)C(Cc2ccccc2)NC(=O)[C@H](NC(=O)[C@@H](N)Cc2ccc(O)cc2)C(C)(C)SSC1(C)C)C(=O)NCC(N)=O (single isomer, unassigned) | 91.8 | 3300 | 13500 | 10 | 150 | –
12 | CCCC[C@H](NC(=O)[C@H]1NC(=O)[C@H](Cc2c[nH]cn2)NC(=O)C(Cc2ccccc2)NC(=O)[C@H](NC(=O)[C@@H](N)Cc2ccc(O)cc2)C(C)(C)SSC1(C)C)C(=O)N[C@@H](CC(=O)O)C(N)=O (single isomer, unassigned) | 12.7 | 10200 | 22000 | 3.4 | 1700 | –
13 | CSCCC(NC(=O)[C@H](CC(C)C)NC(=O)[C@H](Cc1c[nH]cn1)NC(=O)[C@H](Cc1ccccc1)NC(=O)C(CCSC)NC(=O)[C@@H](N)Cc1ccc(O)cc1)C(=O)N[C@@H](CC(=O)O)C(N)=O (stereo in doubt) [listing 1 of 2 here] | 0.28 | 1900 | 3400 | 0.47 | – | –
14 | CSCCC(NC(=O)[C@H](CC(C)C)NC(=O)[C@H](Cc1c[nH]cn1)NC(=O)[C@H](Cc1ccccc1)NC(=O)C(CCSC)NC(=O)[C@@H](N)Cc1ccc(O)cc1)C(=O)N[C@@H](CC(=O)O)C(N)=O (stereo in doubt) [listing 2 of 2 here] | – | – | – | – | 12000 | –
15 | CC(C)[C@H](NC(=O)[C@H](CC(=O)O)NC(=O)[C@H](Cc1ccccc1)NC(=O)[C@@H](C)NC(=O)[C@@H](N)Cc1ccc(O)cc1)C(=O)N[C@H](C(=O)NCC(N)=O)C(C)C (stereo in doubt; form 1) [DELTORPHIN C] | – | – | 2890 | – | – | –
